The values that follow come from ChEMBL document CHEMBL4376814, “Novel cyclin-dependent kinase 9 (CDK9) inhibitor with suppression of cancer stemness activity against non-small-cell lung cancer” (Eur J Med Chem, 2019).

Assay [1] has as its target Serine/threonine-protein kinase ULK2 (Homo sapiens) (UniProt Q8IYT8). The assay can be described thus: Inhibition of human ULK2 (1 to 306 residues) using casein as substrate measured after 40 mins in presence of [gamma33P]ATP by scintillation counting method relative to control.
Assay [2] addresses Protein kinase C alpha type (Homo sapiens) (UniProt P17252). The assay can be described thus: Inhibition of recombinant full-length human PKCalpha at 1 uM using histone H1 as substrate measured after 40 mins in presence of [gamma33P]ATP by scintillation counting method relative to control.
Assay [3] has as its target Cyclin-dependent kinase 14/Cyclin-Y (Homo sapiens) (UniProt O94921+Q8ND76). The assay can be described thus: Inhibition of human CDK14/cyclinY at 1 uM by radiometric method relative to control. It is filed as protein-complex assay. A digest of the protocol: (§1)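 Percent inhibition of kinase activity at a single compound concentration, measured by the outsourced Eurofins KinaseProfiler panel. Values are the mean of two independent experiments.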

Another assay has as its system Jurkat. Kind of assay: Antiproliferative activity against human Jurkat cells assessed as inhibition of cell viability after 72 hrs by CCK-8 assay. It is filed as functional, cell-based. A digest of the protocol:
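Cells kept at 37 °C, 5% CO2 in DMEM or RPMI-1640 with 10% FBS and 1% penicillin/streptomycin, then seeded at 3000 cells/well (adherent) or 10,000 cells/well (suspension). Exposed to a range of concentrations for 72 h. CCK-8 added for 1-4 h before reading A450. […] Three independent experiments.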
(In general: Tetrazolium dyes change colour on reduction, which living cells bring about.)

For assay [4], the target named is Insulin-like growth factor 1 receptor (Homo sapiens) (UniProt P08069). The assay can be described thus: Inhibition of recombinant human IGF1R (959 to end residues) at 1 uM using KKKSPGEYVNIEFG as substrate measured after 40 mins in presence of [gamma33P]ATP by scintillation counting method relative to control.
Assay [5] addresses Receptor-interacting serine/threonine-protein kinase 1 (Homo sapiens) (UniProt Q13546). The assay can be described thus: Inhibition of human RIPK1 (8 to 322 residues) at 1 uM using myelin basic protein as substrate measured after 120 mins in presence of [gamma33P]ATP by scintillation counting method relative to control. A digest of the protocol:
as §1

A further assay is filed under the species Homo sapiens. The assay can be described thus: Inhibition of recombinant full-length human PI3K p120gamma R459Q mutant at 1 uM using phosphatidylinositol-4, 5-bisphosphate as substrate measured after 40 mins by fluorescence assay relative to control.
Assay [6] has as its target Serine/threonine-protein kinase D2 (Homo sapiens) (UniProt Q9BZL6). Kind of assay: Inhibition of recombinant full-length human PKD2 at 1 uM using KKLNRTLSVA as substrate measured after 40 mins in presence of [gamma33P]ATP by scintillation counting method relative to control.
Assay [7] concerns the target CDK6/cyclin D3 (Homo sapiens) (UniProt P30281+Q00534). Kind of assay: Inhibition of recombinant full-length human CDK6/cyclinD3 at 500 nM using histone H1 as substrate measured after 40 mins in presence of [gamma33P]ATP by scintillation counting method relative to control. Format: protein-complex assay. Put shortly:
as §1

Assay [8] addresses G protein-coupled receptor kinase 6 (Homo sapiens) (UniProt P43250). Kind of assay: Inhibition of recombinant full-length human GRK6 at 1 uM using casein as substrate measured after 40 mins in presence of [gamma33P]ATP by scintillation counting method relative to control.
Assay [9] deals with Mitogen-activated protein kinase 8 (Homo sapiens) (UniProt P45983). Kind of assay: Inhibition of recombinant full-length human JNK1alpha1 at 1 uM using ATF2 as substrate measured after 40 mins in presence of [gamma33P]ATP by scintillation counting method relative to control.
A further assay has as its system NCI-H1299. The assay can be described thus: Induction of apoptosis in human H1299 cells assessed as viable cells at 0.5 uM after 48 hrs by AnnexinV-FITC/PI staining-based flow cytometric analysis (reference value: 97.1%). The conditions noted are these: NCI-H1299, 48 h, read-out: Activity. Format: functional. Background: Flow cytometry measures light scatter and fluorescence of single cells or particles in a stream.

Assay [10] concerns the target Tyrosine-protein kinase Lck (Homo sapiens) (UniProt P06239). Kind of assay: Inhibition of recombinant full-length human LCK activated at 1 uM using KVEKIGEGTYGVVYK as substrate measured after 40 mins in presence of [gamma33P]ATP by scintillation counting method relative to control.
Assay [11] has as its target Casein kinase 2 (Homo sapiens) (UniProt P67870+P68400+P19784+Q8NEV1). The assay can be described thus: Inhibition of human CK2 at 1 uM relative to control. It is filed as protein assay. Put shortly: as §1
In assay [12] the test system is Serine/threonine-protein kinase B-raf (Homo sapiens), P15056 [V600E]. Kind of assay: Inhibition of recombinant human BRAF V599E mutant (416 to end residues) at 1 uM using myelin basic protein as substrate measured after 40 mins in presence of [gamma33P]ATP by scintillation counting method relative to control.
Assay [13] deals with A549. Kind of assay: Induction of apoptosis in human A549 cells assessed as early apoptotic cells at 0.5 uM after 48 hrs by AnnexinV-FITC/PI staining-based flow cytometric analysis (reference value: 2.91%). It is filed as functional.
For assay [14], the target named is Proto-oncogene tyrosine-protein kinase Src (Homo sapiens) (UniProt P12931). The assay can be described thus: Inhibition of recombinant full-length human cSRC at 1 uM using KVEKIGEGTYGVVYK as substrate measured after 40 mins in presence of [gamma33P]ATP by scintillation counting method relative to control.
Assay [15] has as its system A549. The assay can be described thus: Inhibition of colony formation in human A549 cells after 12 days by crystal violet staining based assay. Format: functional, cell-based. Put shortly:
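Cells exposed to compound, then washed, trypsinized and reseeded at 300 cells per well in 6-well plates. Colonies grew 10-14 days (legend: 12 days), were fixed in methanol 30 min, stained overnight with 0.5% crystal violet and imaged.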

Assay [16] concerns Tyrosine-protein kinase Blk (Homo sapiens), P51451 [UNDEFINED MUTATION]. The assay can be described thus: Inhibition of full-length recombinant human BLK M287V mutant at 1 uM using poly(Glu, Tyr) 4:1 as substrate measured after 40 mins in presence of [gamma33P]ATP by scintillation counting method relative to control. A digest of the protocol: as §1
Assay [17] has as its target Ribosomal protein S6 kinase alpha-3 (Homo sapiens) (UniProt P51812). The assay can be described thus: Inhibition of recombinant full-length human Rsk3 at 1 uM using KKKNRTLSVA as substrate measured after 40 mins in presence of [gamma33P]ATP by scintillation counting method relative to control. Put shortly:
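Single-point inhibition at 1 µM was measured in the Eurofins KinaseProfiler panel. Values are the mean of two independent experiments.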

Assay [18] concerns the target Cyclin-dependent kinase-like 2 (Homo sapiens) (UniProt Q92772). Kind of assay: Inhibition of human CDKL2 at 1 uM at 1 uM by radiometric method relative to control. Put shortly: as §1
The target of assay [19] is Serine/threonine-protein kinase NLK (Homo sapiens) (UniProt Q9UBE8). The assay can be described thus: Inhibition of recombinant human NLK (121 to end residues) at 1 uM using myelin basic protein as substrate measured after 40 mins in presence of [gamma33P]ATP by scintillation counting method relative to control.
The target of assay [20] is Tribbles homolog 2 (Homo sapiens) (UniProt Q92519). Kind of assay: Inhibition of recombinant full-length human TRB2 at 1 uM using RRRFRPASPLRGPPK as substrate measured after 120 mins in presence of [gamma33P]ATP by scintillation counting method relative to control.
Assay [21] has as its target Mitogen-activated protein kinase kinase kinase 7 (Homo sapiens) (UniProt O43318). The assay can be described thus: Inhibition of human TAK1 (1 to 303 residues) at 1 uM using casein as substrate measured after 40 mins in presence of [gamma33P]ATP by scintillation counting method relative to control. A digest of the protocol: as §1

Usually inhibition stands for the drop in the measured response relative to a control, in per cent. Usually IC50 stands for the concentration that gives 50% inhibition.

Sequence of Cyclin-dependent kinase-like 2 (Homo sapiens) (Q92772 whole entry): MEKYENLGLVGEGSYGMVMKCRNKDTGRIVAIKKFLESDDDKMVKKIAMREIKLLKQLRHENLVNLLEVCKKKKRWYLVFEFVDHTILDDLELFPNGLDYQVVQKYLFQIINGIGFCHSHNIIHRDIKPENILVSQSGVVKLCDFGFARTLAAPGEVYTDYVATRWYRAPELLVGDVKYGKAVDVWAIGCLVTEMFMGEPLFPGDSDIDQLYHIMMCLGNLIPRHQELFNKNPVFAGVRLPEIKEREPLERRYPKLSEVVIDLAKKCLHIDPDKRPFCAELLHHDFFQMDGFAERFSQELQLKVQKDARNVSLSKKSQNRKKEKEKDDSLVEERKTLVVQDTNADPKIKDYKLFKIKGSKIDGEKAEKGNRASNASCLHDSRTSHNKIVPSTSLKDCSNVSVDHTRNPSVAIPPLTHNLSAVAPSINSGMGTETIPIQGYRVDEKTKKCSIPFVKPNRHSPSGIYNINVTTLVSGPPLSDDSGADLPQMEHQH
Sequence of Receptor-interacting serine/threonine-protein kinase 1 (Homo sapiens) (Q13546 whole entry, the tested form may be a part): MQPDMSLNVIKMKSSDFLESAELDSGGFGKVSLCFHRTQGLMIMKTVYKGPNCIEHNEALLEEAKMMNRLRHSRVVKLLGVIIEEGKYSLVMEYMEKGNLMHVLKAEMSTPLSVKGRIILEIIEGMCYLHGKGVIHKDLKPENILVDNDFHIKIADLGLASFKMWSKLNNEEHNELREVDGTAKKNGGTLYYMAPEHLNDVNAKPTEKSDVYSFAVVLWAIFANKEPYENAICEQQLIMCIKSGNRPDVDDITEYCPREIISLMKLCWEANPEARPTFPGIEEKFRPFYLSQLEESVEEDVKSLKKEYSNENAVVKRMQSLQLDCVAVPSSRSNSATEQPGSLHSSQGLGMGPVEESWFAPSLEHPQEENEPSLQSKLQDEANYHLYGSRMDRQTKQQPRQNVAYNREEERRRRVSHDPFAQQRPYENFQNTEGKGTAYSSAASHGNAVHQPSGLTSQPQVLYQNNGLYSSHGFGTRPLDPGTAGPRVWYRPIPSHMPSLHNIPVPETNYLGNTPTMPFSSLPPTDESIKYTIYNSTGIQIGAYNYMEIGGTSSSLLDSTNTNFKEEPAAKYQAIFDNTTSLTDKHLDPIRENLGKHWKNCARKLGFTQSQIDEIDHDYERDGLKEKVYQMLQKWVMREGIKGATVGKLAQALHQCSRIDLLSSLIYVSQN
Sequence of Insulin-like growth factor 1 receptor (Homo sapiens) (P08069 31-736 limits assumed): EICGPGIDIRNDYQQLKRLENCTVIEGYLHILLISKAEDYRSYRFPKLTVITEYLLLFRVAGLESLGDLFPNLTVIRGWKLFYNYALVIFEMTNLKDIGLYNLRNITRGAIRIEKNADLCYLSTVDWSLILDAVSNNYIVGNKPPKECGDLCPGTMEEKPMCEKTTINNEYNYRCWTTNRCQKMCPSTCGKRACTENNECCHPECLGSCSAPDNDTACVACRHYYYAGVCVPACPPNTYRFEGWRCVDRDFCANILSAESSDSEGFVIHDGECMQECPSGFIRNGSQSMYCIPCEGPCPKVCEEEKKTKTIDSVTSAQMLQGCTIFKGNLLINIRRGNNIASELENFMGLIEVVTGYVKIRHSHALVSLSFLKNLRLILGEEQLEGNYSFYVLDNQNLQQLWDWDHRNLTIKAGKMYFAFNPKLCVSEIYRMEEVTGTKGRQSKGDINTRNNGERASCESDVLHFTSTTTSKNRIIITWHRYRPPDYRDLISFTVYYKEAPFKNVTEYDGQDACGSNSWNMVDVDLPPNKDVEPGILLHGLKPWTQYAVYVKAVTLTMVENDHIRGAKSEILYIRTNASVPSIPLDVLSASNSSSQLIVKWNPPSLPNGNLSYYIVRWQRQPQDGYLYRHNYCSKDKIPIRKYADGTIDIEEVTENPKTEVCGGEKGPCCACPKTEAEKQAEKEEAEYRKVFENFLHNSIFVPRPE
Sequence of Insulin-like growth factor 1 receptor (Homo sapiens) (P08069 741-1367 limits assumed): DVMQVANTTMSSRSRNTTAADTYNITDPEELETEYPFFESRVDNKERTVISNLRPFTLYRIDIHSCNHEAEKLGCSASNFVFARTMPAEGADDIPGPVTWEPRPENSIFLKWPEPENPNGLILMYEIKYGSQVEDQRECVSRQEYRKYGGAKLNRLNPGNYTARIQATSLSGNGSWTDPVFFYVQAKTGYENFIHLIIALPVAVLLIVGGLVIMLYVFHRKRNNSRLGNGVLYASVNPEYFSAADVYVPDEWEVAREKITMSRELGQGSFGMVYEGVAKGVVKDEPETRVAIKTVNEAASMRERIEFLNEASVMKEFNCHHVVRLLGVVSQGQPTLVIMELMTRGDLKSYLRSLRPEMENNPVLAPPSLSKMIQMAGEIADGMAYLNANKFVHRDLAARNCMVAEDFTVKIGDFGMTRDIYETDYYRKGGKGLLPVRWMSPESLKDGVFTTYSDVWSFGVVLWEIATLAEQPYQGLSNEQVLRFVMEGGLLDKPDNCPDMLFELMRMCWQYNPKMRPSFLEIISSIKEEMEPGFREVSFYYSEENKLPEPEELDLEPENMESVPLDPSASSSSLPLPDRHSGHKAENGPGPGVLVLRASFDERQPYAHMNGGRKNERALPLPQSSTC
Sequence of Serine/threonine-protein kinase ULK2 (Homo sapiens) (Q8IYT8 whole entry, the tested form may be a part): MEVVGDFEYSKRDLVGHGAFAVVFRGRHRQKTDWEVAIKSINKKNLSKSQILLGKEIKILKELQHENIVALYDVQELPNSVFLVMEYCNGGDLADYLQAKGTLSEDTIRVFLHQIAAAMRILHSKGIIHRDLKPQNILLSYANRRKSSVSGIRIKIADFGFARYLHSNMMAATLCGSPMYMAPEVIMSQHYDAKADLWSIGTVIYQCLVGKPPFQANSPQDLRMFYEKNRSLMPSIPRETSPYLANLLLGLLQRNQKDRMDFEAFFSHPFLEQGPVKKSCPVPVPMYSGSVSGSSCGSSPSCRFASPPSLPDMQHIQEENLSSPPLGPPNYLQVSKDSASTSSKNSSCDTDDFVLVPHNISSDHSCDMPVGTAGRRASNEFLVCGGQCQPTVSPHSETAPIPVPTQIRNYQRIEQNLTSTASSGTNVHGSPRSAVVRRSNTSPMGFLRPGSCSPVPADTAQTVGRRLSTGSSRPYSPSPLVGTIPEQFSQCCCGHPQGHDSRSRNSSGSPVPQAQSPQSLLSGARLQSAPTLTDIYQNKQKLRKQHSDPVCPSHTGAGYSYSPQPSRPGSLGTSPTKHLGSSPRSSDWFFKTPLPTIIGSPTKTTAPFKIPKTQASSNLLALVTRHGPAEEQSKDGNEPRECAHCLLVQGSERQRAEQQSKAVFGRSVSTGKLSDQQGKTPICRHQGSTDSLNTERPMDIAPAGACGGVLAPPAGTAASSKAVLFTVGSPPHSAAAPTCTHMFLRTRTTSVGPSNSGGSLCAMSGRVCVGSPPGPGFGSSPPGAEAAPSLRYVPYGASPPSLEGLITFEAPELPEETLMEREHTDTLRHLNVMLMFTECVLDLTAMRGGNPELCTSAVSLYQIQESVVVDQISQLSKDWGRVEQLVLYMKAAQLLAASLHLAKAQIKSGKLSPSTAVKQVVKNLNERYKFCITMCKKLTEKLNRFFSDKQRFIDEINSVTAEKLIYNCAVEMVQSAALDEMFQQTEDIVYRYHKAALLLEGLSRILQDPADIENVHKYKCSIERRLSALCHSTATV
Sequence of Tribbles homolog 2 (Homo sapiens) (Q92519 whole entry, the tested form may be a part): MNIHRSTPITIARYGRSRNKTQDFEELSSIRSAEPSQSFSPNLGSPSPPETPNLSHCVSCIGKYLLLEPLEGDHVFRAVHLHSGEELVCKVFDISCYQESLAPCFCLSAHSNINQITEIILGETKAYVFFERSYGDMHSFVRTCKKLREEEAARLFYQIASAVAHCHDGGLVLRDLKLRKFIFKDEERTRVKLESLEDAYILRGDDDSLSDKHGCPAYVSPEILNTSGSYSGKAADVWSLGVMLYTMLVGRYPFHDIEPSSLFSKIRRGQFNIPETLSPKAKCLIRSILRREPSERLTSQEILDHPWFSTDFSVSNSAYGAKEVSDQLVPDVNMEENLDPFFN
Sequence of Tyrosine-protein kinase Blk (Homo sapiens), P51451 [UNDEFINED MUTATION] (P51451 whole entry, looked up, stated change not applied): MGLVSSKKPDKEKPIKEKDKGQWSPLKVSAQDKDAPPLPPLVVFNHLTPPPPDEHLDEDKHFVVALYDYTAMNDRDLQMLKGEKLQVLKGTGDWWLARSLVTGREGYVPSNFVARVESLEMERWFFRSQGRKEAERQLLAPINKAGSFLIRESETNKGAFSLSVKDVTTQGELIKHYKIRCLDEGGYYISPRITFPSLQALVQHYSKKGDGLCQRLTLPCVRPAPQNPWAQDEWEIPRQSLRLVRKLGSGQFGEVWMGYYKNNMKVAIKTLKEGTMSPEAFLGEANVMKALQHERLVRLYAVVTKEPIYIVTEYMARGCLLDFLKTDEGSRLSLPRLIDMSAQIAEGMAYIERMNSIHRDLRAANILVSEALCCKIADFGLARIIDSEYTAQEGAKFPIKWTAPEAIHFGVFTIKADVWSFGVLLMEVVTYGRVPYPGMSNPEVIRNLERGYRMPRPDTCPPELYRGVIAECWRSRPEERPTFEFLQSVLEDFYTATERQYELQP

As to `CN(C)C(=O)c1cc2cnc(Nc3ccc(NC(=O)CCCCCCCN=C=S)cc3)nc2n1C1CCCC1`, the inhibition in [1] was -7%; in [2] it was 68%; in [3], 56%; in assay [4] it was -10%; in assay [5] it was 37%; in the assay listed under Homo sapiens, 14%. The inhibition in [6] was -6%; in assay [7], 48%; in [8], 5%; in assay [9] it was 4%; in [10], 26%; in assay [11], 4%. The inhibition was 31% in [12]; 35% in assay [14]; “Dose-dependent effect” with A549 [15]; 45% in assay [16]; 12% in assay [17]; 57% in assay [18]. For the same compound, the inhibition was 13% in [19], 22% in [20] and 79% in assay [21]. Besides, the IC50 in the assay with Jurkat worked out at 3.43 µM. For the same compound, the viability at 0.5 µM in the assay with NCI-H1299 is 94.5%. Besides, the Activity in the assay with A549 [13] came out at 1.26%.
